# ChEMBL document CHEMBL3351268, “Synthesis, biological evaluation, and molecular modeling of new 3-(cyclopentyloxy)-4-methoxybenzaldehyde O-(2-(2,6-dimethylmorpholino)-2-oxoethyl) Oxime (GEBR-7b) related phosphodiesterase 4D (PDE4D) inhibitors” (J Med Chem, 2014)
# Activity calls are given as the source filed them. The rule behind the calls is not given here.
# Molecular target: T1, 3',5'-cyclic-AMP phosphodiesterase 4D (Homo sapiens, UniProt Q08499)
# Test: Inhibition of recombinant human PDE4D3 expressed in baculoviral system at 10 uM
# Conditions: not given
# How it was run: (§1)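 Recombinant PDE4 isoform enzyme activity measured with compound at 10 μM, in duplicate; result given as % inhibition relative to control activity. PDE4D3 is recombinant human, expressed in a baculoviral system.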
# T1 sequence (Q08499 whole entry): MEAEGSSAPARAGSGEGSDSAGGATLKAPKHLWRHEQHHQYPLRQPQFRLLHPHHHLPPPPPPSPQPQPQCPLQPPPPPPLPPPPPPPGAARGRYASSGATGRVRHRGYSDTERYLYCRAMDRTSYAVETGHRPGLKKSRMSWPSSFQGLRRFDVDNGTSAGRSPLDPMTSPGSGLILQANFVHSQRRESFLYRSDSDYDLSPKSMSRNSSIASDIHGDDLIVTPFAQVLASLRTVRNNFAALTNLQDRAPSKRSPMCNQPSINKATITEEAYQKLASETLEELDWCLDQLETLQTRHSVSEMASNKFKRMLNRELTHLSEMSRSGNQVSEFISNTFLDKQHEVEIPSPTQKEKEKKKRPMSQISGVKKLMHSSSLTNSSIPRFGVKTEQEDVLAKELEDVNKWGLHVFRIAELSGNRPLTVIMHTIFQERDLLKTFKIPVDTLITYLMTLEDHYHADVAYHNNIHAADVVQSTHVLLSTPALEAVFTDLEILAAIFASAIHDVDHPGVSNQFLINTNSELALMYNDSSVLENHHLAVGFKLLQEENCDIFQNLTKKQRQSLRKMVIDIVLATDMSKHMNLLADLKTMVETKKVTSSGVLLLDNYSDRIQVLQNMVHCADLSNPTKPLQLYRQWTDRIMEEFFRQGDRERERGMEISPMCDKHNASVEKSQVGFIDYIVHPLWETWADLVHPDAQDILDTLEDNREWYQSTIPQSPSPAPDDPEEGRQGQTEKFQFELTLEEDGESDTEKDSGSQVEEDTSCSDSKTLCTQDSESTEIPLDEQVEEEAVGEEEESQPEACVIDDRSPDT
row,Compound,inhibition
1,COc1ccc(/C=C/C(=O)N2CCC(O)CC2)cc1OC1CCCC1,22%
2,COc1ccc(CCC(=O)N2CCC(O)CC2)cc1OC1CCCC1,12%
3,COc1ccc(C(=O)N2CCOCC2)cc1OC1CCCC1,45%
4,COc1ccc(C(=O)N2CCC(O)CC2)cc1OC1CCCC1,20%
5,COc1ccc(/C=N/OCC(O)CNN2CC(C)OC(C)C2)cc1OC1CCCC1 (stereo not given),80%
6,COc1ccc(/C=C/C(=O)N2CCOCC2)cc1OC1CCCC1,25%
7,COc1ccc(CCC(=O)N2CC(C)OC(C)C2)cc1OC1CCCC1 (stereo not given),10%
8,COc1ccc(C(=O)NN2CC(C)OC(C)C2)cc1OC1CCCC1 (stereo not given),0%
9,COc1ccc(C(=O)N2CC(C)OC(C)C2)cc1OC1CCCC1 (stereo not given),31%
10,COc1ccc(/C=N/OCCC(=O)N2CCOCC2)cc1OC1CCCC1,49%
11,COc1ccc(/C=C/C(=O)N2CC(C)OC(C)C2)cc1OC1CCCC1 (stereo not given),16%
12,COc1ccc(/C=N/OCC(O)CNN2CCOCC2)cc1OC1CCCC1 (stereo not given),56%
13,COc1ccc(CCC(=O)N2CCOCC2)cc1OC1CCCC1,7%
14,COc1ccc(/C=N/N2CC(C)OC(C)C2)cc1OC1CCCC1 (stereo not given),75%
15,COc1ccc(/C=N/OCC(CN2CCC(OC(C)=O)CC2)OC(C)=O)cc1OC1CCCC1 (stereo not given),12%
16,COc1ccc(/C=N/OCCC(=O)N2CC(C)OC(C)C2)cc1OC1CCCC1 (stereo not given),24%
17,COc1ccc(/C=N/OCC(=O)N2CCC(O)CC2)cc1OC1CCCC1,30%
18,COc1ccc(/C=N/N2CCOCC2)cc1OC1CCCC1,83%
19,COc1ccc(C(=O)NN2CCOCC2)cc1OC1CCCC1,32%
20,COc1ccc(/C=N/OCC(O)CN2CCC(O)CC2)cc1OC1CCCC1 (stereo not given),65%

# Molecular target: T1, 3',5'-cyclic-AMP phosphodiesterase 4D
# Test: Inhibition of PDE4D3 (unknown origin) at 10 uM
# Conditions: not given
# How it was run: as §1
row,Compound,inhibition
1,COc1ccc(/C=N/OCC(O)CNN2CC(C)OC(C)C2)cc1OC1CCCC1 (stereo not given),80%
2,COc1ccc(C(=O)N2CC(C)OC(C)C2)cc1OC1CCCC1 (stereo not given),31%
3,COc1ccc(/C=N/OCC(O)CNN2CCOCC2)cc1OC1CCCC1 (stereo not given),56%
4,COc1ccc(/C=N/N2CC(C)OC(C)C2)cc1OC1CCCC1 (stereo not given),75%
5,COc1ccc(/C=N/N2CCOCC2)cc1OC1CCCC1,83%
6,COc1ccc(C(=O)NN2CCOCC2)cc1OC1CCCC1,32%
7,COc1ccc(/C=N/OCC(O)CN2CCC(O)CC2)cc1OC1CCCC1 (stereo not given),65%

# Molecular target: T1, 3',5'-cyclic-AMP phosphodiesterase 4D
# Test: Inhibition of recombinant human PDE4D3 expressed in baculoviral system
# Conditions: not given
# How it was run: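 Recombinant PDE4 isoform enzyme (PDE4D3: recombinant human, baculoviral expression) tested at five concentrations over 5 × 10−8–10−4 M, in duplicate. IC50 obtained by nonlinear regression of the inhibition curve with Hill equation fitting.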
row,Compound,IC50
1,COc1ccc(/C=N/OCC(O)CNN2CC(C)OC(C)C2)cc1OC1CCCC1 (stereo not given),210 nM
2,COc1ccc(/C=N/OCC(O)CNN2CCOCC2)cc1OC1CCCC1 (stereo not given),1260 nM
3,COc1ccc(/C=N/N2CC(C)OC(C)C2)cc1OC1CCCC1 (stereo not given),1550 nM
4,COc1ccc(/C=N/N2CCOCC2)cc1OC1CCCC1,660 nM
5,COc1ccc(/C=N/OCC(O)CN2CCC(O)CC2)cc1OC1CCCC1 (stereo not given),1790 nM

# Molecular target: T1, 3',5'-cyclic-AMP phosphodiesterase 4D
# Test: Inhibition of PDE4D2 (unknown origin) at 10 uM
# Conditions: not given
row,Compound,inhibition
1,COc1ccc(/C=N/OCC(O)CNN2CC(C)OC(C)C2)cc1OC1CCCC1 (stereo not given),74%
2,COc1ccc(C(=O)N2CC(C)OC(C)C2)cc1OC1CCCC1 (stereo not given),9%
3,COc1ccc(/C=N/N2CC(C)OC(C)C2)cc1OC1CCCC1 (stereo not given),53%
4,COc1ccc(/C=N/N2CCOCC2)cc1OC1CCCC1,62%
5,COc1ccc(C(=O)NN2CCOCC2)cc1OC1CCCC1,32%

# Molecular target: T1, 3',5'-cyclic-AMP phosphodiesterase 4D
# Test: Inhibition of PDE4D3 in human HTLA230 cells assessed as accumulation of intracellular cAMP pretreated at 100 uM for 10 min before forskolin addition measured after 20 mins by enzyme immunoassay
# Assay type: cell-based
# Conditions: not given
# How it was run: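 cAMP accumulation in HTLA cells treated 30 min with compound. Where indicated, forskolin was added during the last 20 min to raise basal cAMP. Intracellular cAMP measured by cAMP-specific enzymatic immunoassay.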
row,Compound,inhibition
1,COc1ccc(/C=N/OCC(O)CN2CCC(O)CC2)cc1OC1CCCC1 (stereo not given),Active

# Tested on: not listed separately
# Test: Genotoxicity against human HTLA-230 cells assessed as phosphorylation of histone H2AX at 100 uM after 24 hrs by Western blot analysis
# Assay type: toxicity, cell-based
# Conditions: htla-230, 24 h
row,Compound,Activity
1,COc1ccc(/C=N/OCC(O)CNN2CC(C)OC(C)C2)cc1OC1CCCC1 (stereo not given),Non-toxic
2,COc1ccc(/C=N/OCC(=O)N2CC(C)OC(C)C2)cc1OC1CCCC1 (stereo not given),Non-toxic
3,COc1ccc(/C=N/OCC(O)CNN2CCOCC2)cc1OC1CCCC1 (stereo not given),Non-toxic
4,COc1ccc(/C=N/N2CC(C)OC(C)C2)cc1OC1CCCC1 (stereo not given),Non-toxic
5,COc1cc([C@@H]2c3cc4c(cc3[C@@H](O[C@@H]3O[C@@H]5CO[C@@H](C)O[C@H]5[C@H](O)[C@H]3O)[C@H]3COC(=O)[C@H]23)OCO4)cc(OC)c1O [ETOPOSIDE],Toxic
6,COc1ccc(/C=N/N2CCOCC2)cc1OC1CCCC1,Non-toxic
7,COc1ccc(/C=N/OCC(O)CN2CCC(O)CC2)cc1OC1CCCC1 (stereo not given),Non-toxic

# Species on record: Homo sapiens
# Test: Selectivity ratio of IC50 PDE4B2 (unknown origin) for to IC50 for ecombinant human PDE4D3 expressed in baculoviral system
# Conditions: not given
row,Compound,Ratio IC50
1,COc1ccc(/C=N/OCC(O)CNN2CC(C)OC(C)C2)cc1OC1CCCC1 (stereo not given),90
2,COc1ccc(/C=N/N2CCOCC2)cc1OC1CCCC1,2.6

# Tested on: not listed separately
# Test: Cytotoxicity against human HTLA-230 cells at 100 uM after 24 hrs by lactate dehydrogenase release assay
# Assay type: cell-based
# Conditions: htla-230, 24 h
# How it was run: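 HTLA human neuronal cells exposed 24 h to 100 μM test compound; cytotoxicity read as lactate-dehydrogenase release.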
row,Compound,Activity
1,COc1ccc(/C=N/OCC(O)CNN2CC(C)OC(C)C2)cc1OC1CCCC1 (stereo not given),0.75%
2,COc1ccc(/C=N/OCC(=O)N2CC(C)OC(C)C2)cc1OC1CCCC1 (stereo not given),0.14%
3,COc1ccc(/C=N/OCC(O)CNN2CCOCC2)cc1OC1CCCC1 (stereo not given),0.01%
4,COc1ccc(/C=N/N2CC(C)OC(C)C2)cc1OC1CCCC1 (stereo not given),0.01%
5,COc1ccc(/C=N/N2CCOCC2)cc1OC1CCCC1,0.04%
6,COc1ccc(/C=N/OCC(O)CN2CCC(O)CC2)cc1OC1CCCC1 (stereo not given),1.2%

# Molecular target: T2, 3',5'-cyclic-AMP phosphodiesterase 4B (Homo sapiens, UniProt Q07343)
# Test: Inhibition of PDE4B2 (unknown origin)
# Conditions: not given
# T2 sequence (Q07343 whole entry): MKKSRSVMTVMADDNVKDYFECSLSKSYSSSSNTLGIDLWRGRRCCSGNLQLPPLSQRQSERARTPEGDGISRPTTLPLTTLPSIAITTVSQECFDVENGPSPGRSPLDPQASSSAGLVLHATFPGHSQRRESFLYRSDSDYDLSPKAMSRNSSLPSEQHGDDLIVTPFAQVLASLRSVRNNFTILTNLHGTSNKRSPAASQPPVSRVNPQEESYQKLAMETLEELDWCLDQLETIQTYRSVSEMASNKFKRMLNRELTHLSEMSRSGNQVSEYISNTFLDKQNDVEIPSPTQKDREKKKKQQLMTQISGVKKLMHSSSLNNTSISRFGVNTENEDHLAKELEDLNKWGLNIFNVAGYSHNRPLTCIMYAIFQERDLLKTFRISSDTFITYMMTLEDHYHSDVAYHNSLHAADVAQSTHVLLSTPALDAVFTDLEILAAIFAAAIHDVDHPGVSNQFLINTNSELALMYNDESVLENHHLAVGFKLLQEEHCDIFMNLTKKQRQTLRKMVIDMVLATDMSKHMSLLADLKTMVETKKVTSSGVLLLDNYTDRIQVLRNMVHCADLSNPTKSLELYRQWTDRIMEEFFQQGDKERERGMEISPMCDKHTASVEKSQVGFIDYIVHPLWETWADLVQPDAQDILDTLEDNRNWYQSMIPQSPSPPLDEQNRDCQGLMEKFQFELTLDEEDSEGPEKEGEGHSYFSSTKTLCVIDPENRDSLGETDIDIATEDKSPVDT
row,Compound,IC50
1,COc1ccc(/C=N/OCC(O)CNN2CC(C)OC(C)C2)cc1OC1CCCC1 (stereo not given),18000 nM
2,COc1ccc(/C=N/N2CCOCC2)cc1OC1CCCC1,1600 nM

# Molecular target: T2, 3',5'-cyclic-AMP phosphodiesterase 4B
# Test: Inhibition of PDE4B2 (unknown origin) at 10 uM
# Conditions: not given
# How it was run: as §1
row,Compound,inhibition
1,COc1ccc(/C=N/OCC(O)CNN2CC(C)OC(C)C2)cc1OC1CCCC1 (stereo not given),51%
2,COc1ccc(/C=N/OCC(O)CNN2CCOCC2)cc1OC1CCCC1 (stereo not given),34%
3,COc1ccc(/C=N/N2CC(C)OC(C)C2)cc1OC1CCCC1 (stereo not given),47%
4,COc1ccc(/C=N/N2CCOCC2)cc1OC1CCCC1,62%
5,COc1ccc(/C=N/OCC(O)CN2CCC(O)CC2)cc1OC1CCCC1 (stereo not given),5%

# Molecular target: T1, 3',5'-cyclic-AMP phosphodiesterase 4D
# Test: Inhibition of PDE4D1 (unknown origin) at 10 uM
# Conditions: not given
row,Compound,inhibition
1,COc1ccc(/C=N/OCC(O)CNN2CC(C)OC(C)C2)cc1OC1CCCC1 (stereo not given),65%
2,COc1ccc(C(=O)N2CC(C)OC(C)C2)cc1OC1CCCC1 (stereo not given),18%
3,COc1ccc(/C=N/N2CC(C)OC(C)C2)cc1OC1CCCC1 (stereo not given),68%
4,COc1ccc(/C=N/N2CCOCC2)cc1OC1CCCC1,75%
5,COc1ccc(C(=O)NN2CCOCC2)cc1OC1CCCC1,49%

# Molecular target: 3',5'-cyclic-AMP phosphodiesterase 4A (Homo sapiens) (UniProt P27815)
# Test: Inhibition of PDE4A4 (unknown origin) at 10 uM
# Conditions: not given
# How it was run: as §1
# Sequence of 3',5'-cyclic-AMP phosphodiesterase 4A (Homo sapiens) (P27815 whole entry): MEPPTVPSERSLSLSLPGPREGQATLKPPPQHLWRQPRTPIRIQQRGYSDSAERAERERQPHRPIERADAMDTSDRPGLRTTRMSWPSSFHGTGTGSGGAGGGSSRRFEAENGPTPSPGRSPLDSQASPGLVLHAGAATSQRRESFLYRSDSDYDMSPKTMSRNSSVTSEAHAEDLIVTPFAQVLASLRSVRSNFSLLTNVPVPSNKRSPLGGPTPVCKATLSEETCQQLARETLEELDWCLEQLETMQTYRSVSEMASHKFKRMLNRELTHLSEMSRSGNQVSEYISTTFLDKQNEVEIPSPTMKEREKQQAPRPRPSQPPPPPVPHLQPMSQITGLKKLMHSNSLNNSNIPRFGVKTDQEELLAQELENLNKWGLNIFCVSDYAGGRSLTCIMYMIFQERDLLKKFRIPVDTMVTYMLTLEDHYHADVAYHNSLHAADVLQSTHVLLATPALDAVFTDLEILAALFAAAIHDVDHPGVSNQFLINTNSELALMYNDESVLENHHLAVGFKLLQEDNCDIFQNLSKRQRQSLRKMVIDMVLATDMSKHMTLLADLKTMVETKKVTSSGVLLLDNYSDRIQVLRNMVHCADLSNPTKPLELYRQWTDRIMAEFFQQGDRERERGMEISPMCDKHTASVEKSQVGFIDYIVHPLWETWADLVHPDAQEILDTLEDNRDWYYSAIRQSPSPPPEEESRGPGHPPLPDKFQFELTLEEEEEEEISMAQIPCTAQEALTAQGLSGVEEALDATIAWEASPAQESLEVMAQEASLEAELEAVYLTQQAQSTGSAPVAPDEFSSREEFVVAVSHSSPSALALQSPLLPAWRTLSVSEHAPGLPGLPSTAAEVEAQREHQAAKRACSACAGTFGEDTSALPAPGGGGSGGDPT
row,Compound,inhibition
1,COc1ccc(/C=N/OCC(O)CNN2CC(C)OC(C)C2)cc1OC1CCCC1 (stereo not given),41%
2,COc1ccc(/C=N/OCC(O)CNN2CCOCC2)cc1OC1CCCC1 (stereo not given),33%
3,COc1ccc(/C=N/N2CC(C)OC(C)C2)cc1OC1CCCC1 (stereo not given),29%
4,COc1ccc(/C=N/N2CCOCC2)cc1OC1CCCC1,41%
5,COc1ccc(/C=N/OCC(O)CN2CCC(O)CC2)cc1OC1CCCC1 (stereo not given),10%
